Test system: Fibroblast
Experiment: Multiplex assay against human fibroblast
Assay type: toxicity, cell-based
Outline: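 With compound added, live cells were imaged on a CQ1 microscope at 37°C and 5% CO2; staining with Hoechst33342, BioTracker Green Microtubule Cytoskeleton Dye, MitoTracker Red and Annexin V Alexa Fluor 680 had been done at seeding. The CellPathfinder machine-learning gating scheme split cells into Hoechst high-intensity objects or normal cells, normal cells into healthy, pyknosed or fragmented nuclei, and pyknosed cells into mitotic or apoptotic. The tubulin, mitochondrial-mass and membrane-permeability phenotypes are per cents of healthy-nucleus cells.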

[1] = 12 h, 1 µM, compound concentration 1 uM, replicate 1
[2] = 12 h, 1 µM, compound concentration 1 uM, replicate 2
[3] = 12 h, 10 µM, compound concentration 10 uM, replicate 1
[4] = 12 h, 10 µM, compound concentration 10 uM, replicate 2
[5] = 24 h, 1 µM, compound concentration 1 uM, replicate 1
[6] = 24 h, 1 µM, compound concentration 1 uM, replicate 2
[7] = 24 h, 10 µM, compound concentration 10 uM, replicate 1
[8] = 24 h, 10 µM, compound concentration 10 uM, replicate 2
[9] = 48 h, 1 µM, compound concentration 1 uM, replicate 1
[10] = 48 h, 1 µM, compound concentration 1 uM, replicate 2
[11] = 48 h, 10 µM, compound concentration 10 uM, replicate 1
[12] = 48 h, 10 µM, compound concentration 10 uM, replicate 2

In the case of `CC(C)(C)c1cc(NC(=O)Nc2ccc(-c3cn4c(n3)sc3cc(OCCN5CCOCC5)ccc34)cc2)no1` [QUIZARTINIB], the “Population Apoptotic (%)” value [1] is reported as 42%, the “Population Fragmented Nuclei (%)” value [1] is reported as 16% and the “Population Healthy Nuclei (%)” value [1] is reported as 65%. For the same compound, the “Population Hoechst High Intensity Objects (%)” value [1] was 2%, the “Population Membrane Permeable-Phenotype (%)” value [1] was 0% and the “Population Mitochondria Different-Phenotype (%)” value [1] was 7%. For the same compound, the “Population Mitotic Cells (%)” value [1] was 57%, the “Population Normal (%)” value [1] was 97% and the “Population Pyknosed Nuclei (%)” value [1] was 17%. The “Population Tubulin-Different-Phenotype (%)” value [1] was 31%, the “Total Cell Count” value [1] was 150 and the “Population Apoptotic (%)” value [2] was 41%. The “Population Fragmented Nuclei (%)” value [2] was 24%, the “Population Healthy Nuclei (%)” value [2] was 52% and the “Population Membrane Permeable-Phenotype (%)” value [2] was 1%. The “Population Mitochondria Different-Phenotype (%)” value [2] was 5%, the “Population Mitotic Cells (%)” value [2] was 58% and the “Population Pyknosed Nuclei (%)” value [2] was 23%. For the same compound, the “Population Tubulin-Different-Phenotype (%)” value [2] was 41%, the “Total Cell Count” value [2] was 137 and the “Population Apoptotic (%)” value [3] was 43%. The “Population Fragmented Nuclei (%)” value [3] was 34%, the “Population Healthy Nuclei (%)” value [3] was 56% and the “Population Hoechst High Intensity Objects (%)” value [3] was 3%. The “Population Membrane Permeable-Phenotype (%)” value [3] was 0%, the “Population Mitochondria Different-Phenotype (%)” value [3] was 10% and the “Population Mitotic Cells (%)” value [3] was 56%. For the same compound, the “Population Normal (%)” value [3] was 96%, the “Population Pyknosed Nuclei (%)” value [3] was 8% and the “Population Tubulin-Different-Phenotype (%)” value [3] was 75%. For the same compound, the “Total Cell Count” value [3] was 190, the “Population Apoptotic (%)” value [4] was 48% and the “Population Fragmented Nuclei (%)” value [4] was 35%. The “Population Healthy Nuclei (%)” value [4] was 45%, the “Population Hoechst High Intensity Objects (%)” value [4] was 5% and the “Population Membrane Permeable-Phenotype (%)” value [4] was 5%. For the same compound, the “Population Mitochondria Different-Phenotype (%)” value [4] was 5%, the “Population Mitotic Cells (%)” value [4] was 51% and the “Population Normal (%)” value [4] was 94%. For the same compound, the “Population Pyknosed Nuclei (%)” value [4] was 18%, the “Population Tubulin-Different-Phenotype (%)” value [4] was 70% and the “Total Cell Count” value [4] was 162. For the same compound, the “Population Apoptotic (%)” value [5] was 58%, the “Population Fragmented Nuclei (%)” value [5] was 14% and the “Population Healthy Nuclei (%)” value [5] was 72%. For the same compound, the “Population Hoechst High Intensity Objects (%)” value [5] was 1%, the “Population Membrane Permeable-Phenotype (%)” value [5] was 0% and the “Population Mitochondria Different-Phenotype (%)” value [5] was 6%. For the same compound, the “Population Mitotic Cells (%)” value [5] was 41%, the “Population Normal (%)” value [5] was 98% and the “Population Pyknosed Nuclei (%)” value [5] was 12%. For the same compound, the “Population Tubulin-Different-Phenotype (%)” value [5] was 32%, the “Total Cell Count” value [5] was 137 and the “Population Apoptotic (%)” value [6] was 42%. For the same compound, the “Population Fragmented Nuclei (%)” value [6] was 25%, the “Population Healthy Nuclei (%)” value [6] was 61% and the “Population Hoechst High Intensity Objects (%)” value [6] was 3%. The “Population Membrane Permeable-Phenotype (%)” value [6] was 2%, the “Population Mitotic Cells (%)” value [6] was 57% and the “Population Normal (%)” value [6] was 96%. For the same compound, the “Population Pyknosed Nuclei (%)” value [6] was 13%, the “Population Tubulin-Different-Phenotype (%)” value [6] was 44% and the “Total Cell Count” value [6] was 152. The “Population Apoptotic (%)” value [7] was 75%, the “Population Fragmented Nuclei (%)” value [7] was 33% and the “Population Healthy Nuclei (%)” value [7] was 57%. The “Population Hoechst High Intensity Objects (%)” value [7] was 1%, the “Population Membrane Permeable-Phenotype (%)” value [7] was 0% and the “Population Mitochondria Different-Phenotype (%)” value [7] was 21%. For the same compound, the “Population Mitotic Cells (%)” value [7] was 25%, the “Population Normal (%)” value [7] was 98% and the “Population Pyknosed Nuclei (%)” value [7] was 8%. The “Population Tubulin-Different-Phenotype (%)” value [7] was 71%, the “Total Cell Count” value [7] was 190 and the “Population Apoptotic (%)” value [8] was 39%. The “Population Fragmented Nuclei (%)” value [8] was 40%, the “Population Healthy Nuclei (%)” value [8] was 46% and the “Population Hoechst High Intensity Objects (%)” value [8] was 4%. The “Population Membrane Permeable-Phenotype (%)” value [8] was 1%, the “Population Mitochondria Different-Phenotype (%)” value [8] was 10% and the “Population Mitotic Cells (%)” value [8] was 60%. The “Population Normal (%)” value [8] was 95%, the “Population Pyknosed Nuclei (%)” value [8] was 13% and the “Population Tubulin-Different-Phenotype (%)” value [8] was 70%. The “Total Cell Count” value [8] was 179, the “Population Apoptotic (%)” value [9] was 75% and the “Population Fragmented Nuclei (%)” value [9] was 19%. For the same compound, the “Population Healthy Nuclei (%)” value [9] was 71%, the “Population Hoechst High Intensity Objects (%)” value [9] was 8% and the “Population Membrane Permeable-Phenotype (%)” value [9] was 0%. For the same compound, the “Population Mitochondria Different-Phenotype (%)” value [9] was 5%, the “Population Mitotic Cells (%)” value [9] was 25% and the “Population Normal (%)” value [9] was 91%. The “Population Pyknosed Nuclei (%)” value [9] was 9%, the “Population Tubulin-Different-Phenotype (%)” value [9] was 38% and the “Total Cell Count” value [9] was 145. The “Population Apoptotic (%)” value [10] was 42%, the “Population Fragmented Nuclei (%)” value [10] was 30% and the “Population Healthy Nuclei (%)” value [10] was 60%. For the same compound, the “Population Hoechst High Intensity Objects (%)” value [10] was 3%, the “Population Membrane Permeable-Phenotype (%)” value [10] was 1% and the “Population Mitochondria Different-Phenotype (%)” value [10] was 8%. For the same compound, the “Population Mitotic Cells (%)” value [10] was 57%, the “Population Normal (%)” value [10] was 96% and the “Population Tubulin-Different-Phenotype (%)” value [10] was 34%. For the same compound, the “Total Cell Count” value [10] was 158, the “Population Apoptotic (%)” value [11] was 79% and the “Population Fragmented Nuclei (%)” value [11] was 30%. The “Population Healthy Nuclei (%)” value [11] was 56%, the “Population Hoechst High Intensity Objects (%)” value [11] was 7% and the “Population Membrane Permeable-Phenotype (%)” value [11] was 0%. For the same compound, the “Population Mitochondria Different-Phenotype (%)” value [11] was 25%, the “Population Mitotic Cells (%)” value [11] was 20% and the “Population Normal (%)” value [11] was 92%. The “Population Pyknosed Nuclei (%)” value [11] was 13%, the “Population Tubulin-Different-Phenotype (%)” value [11] was 74% and the “Total Cell Count” value [11] was 195. For the same compound, the “Population Apoptotic (%)” value [12] was 60%, the “Population Fragmented Nuclei (%)” value [12] was 44% and the “Population Healthy Nuclei (%)” value [12] was 50%. The “Population Hoechst High Intensity Objects (%)” value [12] was 3%, the “Population Membrane Permeable-Phenotype (%)” value [12] was 2% and the “Population Mitochondria Different-Phenotype (%)” value [12] was 6%. For the same compound, the “Population Mitotic Cells (%)” value [12] was 40%, the “Population Normal (%)” value [12] was 96% and the “Population Pyknosed Nuclei (%)” value [12] was 5%. The “Population Tubulin-Different-Phenotype (%)” value [12] was 59%.
